Screening results as filed in PubChem BioAssay.
Only some compounds are listed: those with a hit (about 2.9% of all), similar ones and a draw of the others.
TRPC6 inhibitor – mouse TRPC6 channel inhibition; Q61143; HEK293-TRPC6, membrane potential dye, ACh-evoked depolarization; active compounds read low; B-score at 10 µM; 1.1% of 310,000 active; AID 2553;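 active means B-score under library mean minus 3 SD, initial fluorescence not abnormally high, positive integrated signal ratio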;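 further: B-score derived from integrated fluorescence ratio over the kinetic read; more negative B-score means stronger inhibition of depolarization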
TRPC4 block – TRPC4 (mouse) channel inhibition; HEK293 TRPC4beta/mu-opioid, DAMGO-evoked Fluo4 calcium flux; active compounds read low; B-score at 10 µM; 0.39% of 300,000 active;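 active means B-score over 3 SD under the library average, no early fluorescence shift, positive overall ratio signal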
Target sequence (Q9QUQ5 whole entry, looked up): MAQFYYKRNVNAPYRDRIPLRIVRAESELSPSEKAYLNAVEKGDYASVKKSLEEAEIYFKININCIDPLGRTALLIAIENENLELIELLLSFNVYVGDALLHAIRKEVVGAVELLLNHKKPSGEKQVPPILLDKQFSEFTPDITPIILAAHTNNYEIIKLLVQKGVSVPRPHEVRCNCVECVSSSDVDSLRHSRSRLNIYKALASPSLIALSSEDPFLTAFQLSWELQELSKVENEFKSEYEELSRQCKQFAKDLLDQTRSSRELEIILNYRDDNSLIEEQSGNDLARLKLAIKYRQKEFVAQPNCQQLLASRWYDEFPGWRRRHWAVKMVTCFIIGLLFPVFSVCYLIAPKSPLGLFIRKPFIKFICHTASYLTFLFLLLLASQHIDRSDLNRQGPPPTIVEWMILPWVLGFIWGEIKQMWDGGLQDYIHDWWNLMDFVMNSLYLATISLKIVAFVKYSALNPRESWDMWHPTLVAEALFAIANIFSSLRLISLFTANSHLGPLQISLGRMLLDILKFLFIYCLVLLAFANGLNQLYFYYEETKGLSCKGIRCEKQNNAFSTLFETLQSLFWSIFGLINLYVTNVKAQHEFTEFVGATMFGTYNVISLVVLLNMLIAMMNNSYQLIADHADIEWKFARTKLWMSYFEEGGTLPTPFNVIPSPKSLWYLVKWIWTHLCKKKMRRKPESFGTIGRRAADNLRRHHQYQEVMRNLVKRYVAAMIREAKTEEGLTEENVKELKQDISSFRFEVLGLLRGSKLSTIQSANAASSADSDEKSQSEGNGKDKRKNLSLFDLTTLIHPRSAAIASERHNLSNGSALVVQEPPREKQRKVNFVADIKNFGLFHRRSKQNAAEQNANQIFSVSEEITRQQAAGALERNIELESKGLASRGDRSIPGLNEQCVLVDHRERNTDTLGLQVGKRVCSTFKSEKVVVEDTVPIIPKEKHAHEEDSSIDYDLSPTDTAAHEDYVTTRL
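Test system – stable TRPC4beta/mu-opioid receptor HEK293 cells · Probe or stimulus – DAMGO, a submaximal dose followed by a maximal one · Dosing – one concentration per compound · Signal – Fluo4 calcium fluorescence by kinetic imaging, 5 s 1 Hz baseline · Evaluation – per-well B score of integrated baseline-normalized Fluo4 ratio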
TRPC6 activator – mouse TRPC6 channel activation; AID 2550; B-score at 10 µM; 0.13% of 310,000 active; HEK293-TRPC6 membrane potential dye fluorescence; active compounds read high; Q61143;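 active means B-score of the integrated fluorescence ratio above library mean plus 3 SD, and starting fluorescence ratio within library mean plus 5 SD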;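 further: higher score means more depolarization so channel activation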
Kir21 inh – Kir2.1 (mouse) channel inhibition; HEK293-Kir2.1, FluxOR thallium flux fluorescence; active compounds read low; B-score at 10 µM; 0.85% of 310,000 active; AID 1672;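 active means fluorescence ratio B-score at or below minus 3 SD of library scores, with starting-brightness B-score within 2 SD, cut at about -4.2 in these data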;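 further: channel flux triggered by added potassium and thallium sulfate stimulus; B-score of peak minus minimum fluorescence over baseline after thallium stimulus; more negative B-score means stronger Kir2.1 block with less thallium influx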
TRPC4 act – TRPC4 (mouse) channel activation. Q9QUQ5. HEK293 TRPC4beta/mu-opioid, Fluo4 calcium fluorescence; active compounds read high. B-score at 10 µM. 0.49% of 310,000 active;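 active means B-score above 5 SD of library B-scores, and initial fluorescence ratio not above library mean plus 5 SD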;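 further: positive B-score marks a calcium rise read as TRPC4 activation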
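Technique: kinetic Fluo4 calcium fluorescence; Test system: TRPC4beta and mu-opioid receptor HEK293 stable cells; Measure: B-scored integrated calcium fluorescence ratio; Benchmarks: low control buffer alone, high control maximal DAMGO; Schedule: 45 min room-temperature Fluo4 loading, 110 s read.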
TRPC4 potent – TRPC4 (mouse) allosteric potentiation. AID 2227. B-score at 10 µM. 0.42% of 310,000 active. Q9QUQ5. HEK293 TRPC4beta/mu-opioid, DAMGO EC20, Fluo-4 Ca2+ flux; active compounds read high;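 active means B-score of calcium response area above 5 SD of library B-scores, with initial fluorescence ratio within 5 SD of library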;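 further: B-score of integrated fluorescence ratio over time as area under calcium response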
TRPC4 sel inh 2 – second selectivity test of TRPC6 inhibitors: effect on mouse TRPC4. shares compounds with TRPC6 inhibitor. HEK293 TRPC4/MOR, membrane potential dye fluorescence; channel activated by saturating DAMGO dose. inhibition, % at 10 µM. 42% of 920 active. AID 2776;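 active means compounds whose fluorescence signal differed from control wells by over 3 SD, either direction, in both duplicate plates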
TRPC4 spec – tests whether TRPC6 inhibitors also affect mouse TRPC4. shares compounds with TRPC6 inhibitor. HEK293 TRPC4/mu-opioid, membrane potential fluorescence. activity change, negative = inhibition, % at 10 µM. 61% of 920 active. AID 2777;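 active means rise or fall in signal beyond 3 SD of buffer-only wells in both replicate plates, either sign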;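 further: integrated kinetic ratio of fluorescence range over baseline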
HEK293 MPD ctr 2-1 – second counter-screen for TRPC6 inhibitors: parental HEK293 cells. shares compounds with TRPC6 inhibitor. parental HEK293 membrane potential dye fluorescence; maximal acetylcholine challenge after compound addition. signal change vs control, % at 10 µM. 31% of 920 active;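 active means membrane potential signal moving either way by over 3 SD of the maximum-effect control, in both duplicate plates, meaning non-specific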
HEK293 MPD ctr-1 – counter-screen for TRPC6 inhibitors: effect in parental HEK293 cells. shares compounds with TRPC6 inhibitor. parental HEK293 membrane potential dye fluorescence. membrane potential signal change, % at 10 µM. 60% of 920 active;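 active means membrane potential signal shifting up or down by more than 3 SD of buffer-only wells, on both duplicate plates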
HEK293 MPD ctr-2 – parental HEK293 nonspecific activity of TRPC6 modulators | membrane potential dye fluorescence | membrane potential signal change, % at 10 µM | 51% of 2,400 active | shares compounds with TRPC6 inhibitor;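 active means membrane potential signal moves up or down beyond 5 SD from buffer-only wells, on both duplicate plates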
HEK293 MPD ctr 2-2 – parental HEK293 nonspecific activity of TRPC6 modulators, second screen; membrane potential dye fluorescence; after compound, maximal acetylcholine stimulation; shares compounds with TRPC6 inhibitor; inhibition, % at 10 µM; 14% of 2,400 active;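 active means membrane potential signal drops by more than 5 SD from the mean control signal, in both duplicate plates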;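 further: plate controls were acetylcholine ECmax control wells for no effect and buffer only wells for full effect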
TRPC4 ctr mod – tests whether TRPC6 modulators also affect mouse TRPC4; percent change from control (negative = decrease, positive = increase), % at 10 µM; HEK293 TRPC4/mu-opioid, membrane potential fluorescence; 69% of 2,400 active; shares compounds with TRPC6 inhibitor;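 active means membrane potential signal moved up or down beyond 5 SD of buffer control wells, in both duplicate plates, actives on both sides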;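 further: plate controls were assay buffer wells for no effect and DAMGO maximal-effect wells for full effect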
TRPC4 ctr inh 2 – second selectivity test of TRPC6 modulators against mouse TRPC4. 55% of 2,400 active. HEK293 TRPC4/mu-opioid, membrane potential dye fluorescence; stimulated with maximal-effect DAMGO. shares compounds with TRPC6 inhibitor. inhibition, % at 10 µM;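 active means drop in membrane potential signal beyond 5 SD of the control wells in both duplicate plates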;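 further: TRPC4 counter screen for TRPC6 hits run under conditions tuned for TRPC6 not TRPC4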
TRPC6 block conf – mouse TRPC6 inhibitor confirmation. shares compounds with TRPC6 inhibitor. HEK293-TRPC6, membrane potential dye, ACh-evoked depolarization. inhibition, % at 10 µM. 43% of 3,300 active;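 active means fluorescence ratio falls more than 5 SD below the full-stimulation control mean, in both duplicate runs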;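 further: integrated fluorescence ratio of peak minus minimum over baseline after agonist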
TRPC6 act conf – confirmation of mouse TRPC6 activators | 11% of 2,800 active | shares compounds with TRPC6 inhibitor | activation, % at 10 µM | HEK293-TRPC6 membrane potential dye fluorescence, FDSS;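 active means ratio signal rise beyond 5 SD above unstimulated control wells' mean, seen in both duplicate runs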;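 further: plate controls were buffer EC0 wells for no effect and acetylcholine ECmax response for full effect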
* hit, by the source's call; i = inactive; . = no result shown.

SMILES | TRPC6 inhibitor | TRPC4 block | TRPC6 activator | Kir21 inh | TRPC4 act | TRPC4 potent | HEK293 MPD ctr-2 | HEK293 MPD ctr 2-2 | TRPC4 ctr mod | TRPC4 ctr inh 2 | TRPC6 block conf | TRPC6 act conf | others
Nc1cccc(C(=O)OCC(=O)Nc2cccc3c2C(=O)c2ccccc2C3=O)c1 | i | i | i | -1.04 | i | i | . | . | . | . | . | .
Cn1ccnc1SCC(=O)Nc1nc2c(F)c(F)c(F)cc2s1 | i | i | i | -0.32 | i | i | . | . | . | . | . | .
Cc1c(OCC(=O)NCCCN2CCOCC2)ccc2c3c(c(=O)oc12)CCCC3 | i | i | i | -0.33 | i | i | . | . | . | . | . | .
CCN=C1S/C(=C\c2cc(OCC)c(O)cc2Br)C(=O)N1CC | i | i | i | -0.12 | i | i | . | . | . | . | . | .
COc1ccc(C(=O)N/N=C/c2c[nH]c3ccccc23)cc1 | i | i | i | 0.11 | i | i | . | . | . | . | . | .
CCOC(=O)c1c(C)n(C)c2ccc(OC)c(NC(=O)CN3CCN(Cc4ccccc4)CC3)c12 | -5.66* | i | i | -1.81 | i | i | i | i | 8.5%* | 39.0%* | i | i
CCc1ccc(C(=O)COC(=O)c2cccnc2Cl)cc1 | i | i | i | 0.68 | i | i | . | . | . | . | . | .
N=c1c2c(-c3ccccc3)c(-c3ccccc3)n(Cc3ccco3)c2ncn1CCO | -6.6* | i | i | -9.9* | i | i | 123.0%* | i | 16.5%* | 80.5%* | 43.0%* | .
O=C(c1cccc(C(F)(F)F)c1)C1CCCN(Cc2cccn2-c2ccccn2)C1 (stereo not drawn) | -7.54* | -5* | i | -0.39 | i | i | . | . | . | . | 56.8%* | i | TRPC4 sel inh 2=35.0%*;TRPC4 spec=18.1%*;HEK293 MPD ctr 2-1=i;HEK293 MPD ctr-1=14.1%*
Cc1ccc(-n2ncc3c2CC(C)(C)CC3NC(=O)c2c(C)noc2C)cc1 (stereo not drawn) | i | i | i | 0.38 | i | i | . | . | . | . | . | .
CCN(CC)CCN(C(=O)Cn1nnc(-c2ccc(C)o2)n1)C(C(=O)NC1CCCC1)c1ccc(F)cc1 (stereo not drawn) | i | i | 29.6* | -0.32 | i | i | 343.0%* | i | 67.5%* | 43.5%* | i | 192.0%*
O=C(NCCCOc1cccc(CN2CCCCC2)c1)c1ccc(Cl)c(Cl)c1 | i | i | i | -2.96 | i | i | . | . | . | . | . | .
CCOc1ccc(N2C=Nc3ccc(OCC)cc3C2)cc1 | -5.65* | i | i | 0.22 | i | i | -82.0%* | i | -18.5%* | 34.0%* | i | i
O=C1CC(c2ccc(Cl)c(Cl)c2)CC(O)=C1C=NCCN1CCNCC1 (stereo not drawn) | -5.92* | i | i | -0.01 | i | i | i | i | 9.5%* | i | i | .
Cc1ccc(O)c(Nc2c3ccccc3nc3ccccc23)c1 | -5.59* | i | i | -3.65 | i | i | -92.0%* | i | -18.5%* | 60.0%* | i | i
Cc1ccc(C(=O)N2CCN(c3ccc(NC(=O)COc4ccccc4C)cc3)CC2)cc1 | i | i | i | 1.36 | i | i | . | . | . | . | . | .
CC(C)CCNC(=O)C(c1ccco1)N(Cc1cccs1)C(=O)Cn1nnc2ccccc21 (stereo not drawn) | i | i | 14.9* | -2.06 | i | i | 281.0%* | i | 72.0%* | i | i | 98.0%*
Cc1cccc(NCC(=O)N/N=C\c2c[nH]c3ccccc23)c1 | -5.77* | i | i | 0.82 | i | i | -63.0%* | i | -20.0%* | 39.5%* | 38.5%* | i
CN=C1c2cc3c(Br)c(OC)ccc3n2CCN1C | -8.33* | i | i | 1.08 | i | i | . | . | . | . | i | i | TRPC4 sel inh 2=i;TRPC4 spec=-14.0%*;HEK293 MPD ctr 2-1=10.5%*;HEK293 MPD ctr-1=-279.5%*
CN1CCN(c2ccccc2NC(=O)c2ccc(Br)o2)CC1 | -9.64* | i | i | -2.02 | i | i | . | . | . | . | 86.7%* | i | TRPC4 sel inh 2=28.5%*;TRPC4 spec=i;HEK293 MPD ctr 2-1=i;HEK293 MPD ctr-1=i
CC1CC(C)(C)N(C(=O)CN2C(=O)c3ccccc3C2=O)c2ccccc21 (stereo not drawn) | -5.06* | -7* | i | -2.33 | 158* | i | 183.0%* | i | 41.5%* | i | i | .
O=C(Nc1cccc(S(=O)(=O)C(F)F)c1)c1ccc(Cl)c(S(=O)(=O)N2CCOCC2)c1 | -6.08* | i | i | -0.1 | i | i | i | i | i | i | i | i
N#Cc1ccsc1NC(=O)CCN1CCN(C(c2ccccc2)c2ccccc2)CC1 | i | i | i | 1.1 | i | i | . | . | . | . | . | .
N#CC1=C(N)OC2=C(CC/C2=C\c2ccccc2)C1c1ccccc1 (stereo not drawn) | i | i | 27.2* | -9.55 | i | 13* | 576.0%* | i | 21.0%* | i | i | 48.5%*
CCOC(=O)Cn1c(=N)n(CCOc2ccc(Br)cc2)c2ccccc21 | -7.74* | i | i | -6.39* | i | i | . | . | . | . | 55.0%* | i | TRPC4 sel inh 2=43.5%*;TRPC4 spec=0.5%*;HEK293 MPD ctr 2-1=i;HEK293 MPD ctr-1=3.0%*
CCOC(=O)N1CCN(S(=O)(=O)c2ccc(C)cc2)CC1 | i | i | i | -0.02 | i | i | . | . | . | . | . | .
COc1cc(/C=N/O)cc(Br)c1OC | i | i | i | 4.96 | i | i | . | . | . | . | . | .
